From PubChem
aSyn 5UTR inh = MLPCN primary screen, SNCA 5' untranslated region; alpha-synuclein 5'UTR reporter, inhibitor activity; inhibition, % (tested at 7.5 µM); 300,000 compounds, 0.82% hits; in the data active means inhibition above about 60%;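 further: H4 neuroglioblastoma cells stably carrying SNCA 5'UTR luciferase fusion; 0% = DMSO wells and 100% = positive control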
H9c2 TAG inh = inhibitors of triacylglycerol accumulation; H9c2 cells, Nile Red lipid (TAG) fluorescence; cells loaded with 200 µM oleic acid; inhibition, % at 12.5 µM; 230,000 compounds, 0.66% hits; AID 651582;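 active means pattern-corrected inhibition of lipid staining of at least 50% with the nuclear-stain viability signal not falling by more than 50%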;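 further: 0% = DMSO wells and 100% = triacsin C control wells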
Jurkat NFkB inh = lowers PMA/ionomycin-induced NF-kB signal in Jurkat cells | PMA/ionomycin-induced NF-kB luciferase reporter, luminescence | inhibition, % at 4 µM | 330,000 compounds, 0.53% hits; in the data active means inhibition above about 50%
APP 5UTR inh = APP translation inhibition; SH-SY5Y APP 5'UTR-luciferase reporter, luminescence; inhibition, % at 2 µM; 190,000 compounds, 0.82% hits;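 active means inhibition above a set limit, derived from the sample mean plus 3 SD, cut at about 45% in these data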
697 NFkB inh = lowers PMA/ionomycin-induced NF-kB signal in 697 B cells; 330,000 compounds, 0.33% hits; 697 B-cell NF-kB luciferase reporter, 16 h; inhibition, % at 4 µM; in the data active means inhibition above about 35%
Lipid droplet = hepatic lipid droplet formation modulation; 240,000 compounds, 0.4% hits; inhibition, % at 6.5 µM; AML12 mouse hepatocytes, oleate lipid droplets, BODIPY imaging; AID 1656;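 active means lipid droplet intensity inhibited by at least 50%, with more than 500 cells counted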
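Test system: AML12 hepatocytes (mouse); reagent: oleate loading, 100 µM; dosing: one dose, 6.5 µM compound; incubation: overnight exposure; signal: fluorescence imaging, 20x objective, two fields per well; read-out basis: % inhibition of corrected integrated BODIPY droplet signal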
TAG conf = confirmation of triacylglycerol accumulation inhibitors. 990 compounds, 71% hits. inhibition, % at 12.5 µM. H9c2 lipid accumulation, Nile Red fluorescence; cells loaded with 200 µM oleic acid. shares compounds with H9c2 TAG inh;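 active means mean inhibition across replicates of 40% or more; inactive means mean inhibition below 40%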;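 further: plate controls were DMSO only wells for no effect and Triacsin C treated wells for full effect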
* = called active by the depositor. In the library only some 1.9% were active in any assay of this set; here they are far more common.

How did O=C(Nc1nc(-c2ccc3ccccc3c2)cs1)C1CCN(S(=O)(=O)c2cccs2)CC1 do in these assays?
aSyn 5UTR inh: -10.9; Jurkat NFkB inh: 33.1; APP 5UTR inh: -9.8; 697 NFkB inh: -50.0; Lipid droplet: -17.9

How did Cc1cn(C2CCCCC2)c(=O)n(-c2ccccc2)c1=O do in these assays?
H9c2 TAG inh: -20.6

What do the screens show for `CCOc1ccc(CN(C)C(=O)CCl)cc1`?
aSyn 5UTR inh: -12.4; H9c2 TAG inh: 57.7*; Jurkat NFkB inh: 9.4; APP 5UTR inh: 21.4; 697 NFkB inh: 24.9; Lipid droplet: 9.2; TAG conf: 79.8*

What do the screens show for `C#CCN(C[C@H]1[C@H](OC(=O)NCC2CCCCC2)[C@H](OC(=O)NCC2CCCCC2)C[C@@H](C(=O)OC)[C@H]1C(=O)OC)S(=O)(=O)c1ccc(C)cc1`?
H9c2 TAG inh: 81.9*; TAG conf: 88.8*

How did CC1CCN(c2cc(N3CCC(C)CC3)c([N+](=O)[O-])cc2/C=C(\C#N)c2nn(-c3ccccc3)c(N)c2C#N)CC1 do in these assays?
aSyn 5UTR inh: 11.8; H9c2 TAG inh: 52.4*; Jurkat NFkB inh: 3.2; APP 5UTR inh: 2.9; 697 NFkB inh: 14.0; TAG conf: 49.4*

How did CCOC(=O)[C@H]1[C@H]2COc3ccc(Cl)cc3[C@@H]2N2C(=O)c3cc(Br)ccc3NC(=O)[C@@]12C do in these assays?
H9c2 TAG inh: 12.7; Jurkat NFkB inh: 5.9; 697 NFkB inh: 15.6

What do the screens show for `Cc1cc(=O)[nH]c(N=N/C(=N/Nc2ccc(O)cc2)c2ccccc2)n1`?
aSyn 5UTR inh: -100.2; H9c2 TAG inh: -2.4; Jurkat NFkB inh: -37.4; APP 5UTR inh: -90.9; 697 NFkB inh: -48.2; Lipid droplet: -6.9

How did O=C(NC(=S)N(CCCCO)C1CCCCC1)c1sc2ccccc2c1Cl do in these assays?
aSyn 5UTR inh: 15.3; Jurkat NFkB inh: -11.1; APP 5UTR inh: -17.8; 697 NFkB inh: -46.3

How did COc1ccc(CCNC(=O)NCCc2c[nH]c3ccccc23)cc1OC do in these assays?
aSyn 5UTR inh: 2.3; Jurkat NFkB inh: -8.7; 697 NFkB inh: 1.7; Lipid droplet: 6.2

Results for CCc1cc2c3c(c1)C1(C(=O)N3C(C)(C)C=C2C)C(C#N)=C(N)Oc2[nH]c(=O)[nH]c(=O)c21 (stereo unspecified) ?
aSyn 5UTR inh: 0.7; H9c2 TAG inh: 50.9*; Jurkat NFkB inh: 22.3; APP 5UTR inh: 8.9; 697 NFkB inh: 5.1; Lipid droplet: 0.4; TAG conf: 48.8*

How did CC(=O)Nc1ccc(-c2ccnc3c2CC(C(=O)NCc2cccc(Cl)c2)O3)cc1 (stereo unspecified) do in these assays?
H9c2 TAG inh: 58.0*; TAG conf: 62.6*

Results for CC1CC(C)CN(C(=O)COC(=O)COc2ccc(C#N)cc2)C1 (stereo unspecified) ?
H9c2 TAG inh: -2.3; Jurkat NFkB inh: -4.4; 697 NFkB inh: -3.4

What do the screens show for `CC(C)N(CCNC(=O)c1nn(Cc2ccccc2)c(=O)c2ccccc12)C(C)C`?
aSyn 5UTR inh: -18.5; H9c2 TAG inh: 6.2; Jurkat NFkB inh: -10.1; 697 NFkB inh: -40.2; Lipid droplet: -16.7

Results for COc1ccc(NC(=O)CCC(=O)c2ccc(F)cc2)cc1 ?
H9c2 TAG inh: -13.0

How did Cc1cccc2sc(NC(=O)CN(C)S(=O)(=O)c3ccc(Br)s3)nc12 do in these assays?
aSyn 5UTR inh: 19.2; H9c2 TAG inh: 51.5*; Jurkat NFkB inh: 6.2; APP 5UTR inh: 16.7; 697 NFkB inh: 8.5; Lipid droplet: 34.9; TAG conf: 39.8

Results for CN(C)S(=O)(=O)c1ccc(/C(O)=C2/C(=O)C(=O)N(CCN3CCCCC3)C2c2cccnc2)cc1 (stereo unspecified) ?
H9c2 TAG inh: -1.7

How did O=C(CCC1CCCCC1)NCCN1C2=NC[C@@H](Cc3ccccc3)N2C[C@H]1Cc1ccc(O)cc1 do in these assays?
aSyn 5UTR inh: 13.5; H9c2 TAG inh: 62.9*; Jurkat NFkB inh: -1.6; APP 5UTR inh: -8.8; 697 NFkB inh: -4.3; Lipid droplet: -12.9; TAG conf: 62.1*

How did NC(=O)c1cccc(-c2ccnc3c2CC(C(=O)Nc2cccc(Oc4ccccc4)c2)O3)c1 (stereo unspecified) do in these assays?
H9c2 TAG inh: 11.5

What do the screens show for `C[C@@H]1CN([C@H](C)CO)C(=O)c2cccc(NC(=O)Nc3ccc(C(F)(F)F)cc3)c2O[C@H]1CN(C)S(=O)(=O)c1cccs1`?
H9c2 TAG inh: 70.6*; Jurkat NFkB inh: -2.2; 697 NFkB inh: -4.9; TAG conf: 62.9*

Results for Cc1ccccc1COC(=O)CCC1=NS(=O)(=O)c2ccccc2N1 ?
aSyn 5UTR inh: 6.2; Jurkat NFkB inh: -6.2; 697 NFkB inh: -13.9; Lipid droplet: -56.6

Results for CN(C)S(=O)(=O)c1ccc(C(=O)Nc2ccc3nc(N4CCOCC4)sc3c2)cc1 ?
H9c2 TAG inh: 2.4; Jurkat NFkB inh: -2.5; 697 NFkB inh: -30.9

How did O=C(NCc1ccccc1)[C@@H]1C[C@H]1[C@@H](NP(=O)(c1ccccc1)c1ccccc1)c1ccccc1 do in these assays?
aSyn 5UTR inh: -5.3; H9c2 TAG inh: 24.7; Jurkat NFkB inh: 0.9; APP 5UTR inh: 6.0; 697 NFkB inh: -2.5; Lipid droplet: -7.6

How did Cc1ccc(Oc2ccc(S(=O)(=O)N3CCOCC3)cc2C(N)=O)c(-n2nc3ccccc3n2)c1 do in these assays?
aSyn 5UTR inh: -3.0; H9c2 TAG inh: 50.0*; Jurkat NFkB inh: 22.7; APP 5UTR inh: 45.6*; 697 NFkB inh: -31.6; TAG conf: 46.1*

What do the screens show for `CCOC(=O)c1c(C)[nH]c(-c2csc(N)n2)c1C`?
H9c2 TAG inh: 63.8*; APP 5UTR inh: 73.1*; Lipid droplet: 6.1; TAG conf: 5.3

Results for CCCN1C(=O)c2ccc(C(=O)NC3=NCCS3)cc2C1=O ?
aSyn 5UTR inh: -0.6; H9c2 TAG inh: 9.6; Jurkat NFkB inh: 2.7; APP 5UTR inh: 43.2; 697 NFkB inh: 0.4; Lipid droplet: -19.8

Results for COCCNC(=O)C1(C)CCCN(C(=O)c2ccccc2)C1 (stereo unspecified) ?
H9c2 TAG inh: 3.5

What do the screens show for `COc1cc2nc(Nc3ccc(C)c(C)c3)nc(N)c2cc1OC`?
aSyn 5UTR inh: -131.3; Jurkat NFkB inh: 21.3; 697 NFkB inh: -11.7; Lipid droplet: -2.6

What do the screens show for `COc1cccc(NC(=O)NCCC2=CCCCC2)c1`?
aSyn 5UTR inh: -183.5; Jurkat NFkB inh: -50.7; APP 5UTR inh: -75.4; 697 NFkB inh: -48.6; Lipid droplet: -1.4
